How the values were obtained:
[1] = molecular target: Mu-type opioid receptor (Homo sapiens, UniProt P35372); assay: Displacement of [3H]DAMGO from human mu opioid receptor expressed in CHO cell membrane; assay type: cell membranes
[2] = molecular target: Delta-type opioid receptor (Homo sapiens, UniProt P41143); assay: Displacement of [3H]Naltindole from human delta opioid receptor expressed in CHO cell membrane; assay type: cell membranes
Method in brief: (§1)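 Compounds were tested as hydrochloride salts in competition binding against the tritiated radioligand on CHO cell membranes. Ki values are given ± SEM.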

[3] = molecular target: Kappa-type opioid receptor (Homo sapiens, UniProt P41145); assay: Displacement of [3H]U69593 from human kappa opioid receptor expressed in CHO cell membrane; assay type: cell membranes; method in brief: as §1
Sequence of Kappa-type opioid receptor (P41145 whole entry): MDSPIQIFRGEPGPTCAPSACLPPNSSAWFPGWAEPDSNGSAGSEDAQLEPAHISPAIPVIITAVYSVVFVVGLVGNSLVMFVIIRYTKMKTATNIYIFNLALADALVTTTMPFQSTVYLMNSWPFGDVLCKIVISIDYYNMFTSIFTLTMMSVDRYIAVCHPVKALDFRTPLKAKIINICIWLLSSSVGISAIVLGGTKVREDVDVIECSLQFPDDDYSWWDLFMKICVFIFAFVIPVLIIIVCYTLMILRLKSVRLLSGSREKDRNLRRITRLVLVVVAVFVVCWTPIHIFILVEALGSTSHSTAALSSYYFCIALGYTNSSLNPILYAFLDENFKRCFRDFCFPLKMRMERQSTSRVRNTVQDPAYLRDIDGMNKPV

[4] = species: Homo sapiens; assay: Selectivity ratio of Ki for human kappa opioid receptor to Ki for human delta opioid receptor
[5] = species: Homo sapiens; assay: Selectivity ratio of Ki for human mu opioid receptor to Ki for human delta opioid receptor
[6] = species: Homo sapiens; assay: Selectivity ratio of Ki for human mu opioid receptor to Ki for human kappa opioid receptor

Sequence of Mu-type opioid receptor (P35372 whole entry): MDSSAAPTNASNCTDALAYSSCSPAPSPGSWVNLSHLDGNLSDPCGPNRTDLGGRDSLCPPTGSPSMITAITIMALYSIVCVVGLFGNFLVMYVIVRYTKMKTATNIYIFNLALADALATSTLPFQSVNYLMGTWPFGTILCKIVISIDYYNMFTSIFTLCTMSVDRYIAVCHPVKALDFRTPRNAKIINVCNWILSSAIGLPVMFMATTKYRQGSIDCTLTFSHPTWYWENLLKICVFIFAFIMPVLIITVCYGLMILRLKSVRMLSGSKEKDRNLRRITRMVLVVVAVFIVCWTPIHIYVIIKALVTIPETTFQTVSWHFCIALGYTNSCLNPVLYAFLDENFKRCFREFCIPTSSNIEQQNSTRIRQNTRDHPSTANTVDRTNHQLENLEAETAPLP
Sequence of Delta-type opioid receptor (P41143 whole entry): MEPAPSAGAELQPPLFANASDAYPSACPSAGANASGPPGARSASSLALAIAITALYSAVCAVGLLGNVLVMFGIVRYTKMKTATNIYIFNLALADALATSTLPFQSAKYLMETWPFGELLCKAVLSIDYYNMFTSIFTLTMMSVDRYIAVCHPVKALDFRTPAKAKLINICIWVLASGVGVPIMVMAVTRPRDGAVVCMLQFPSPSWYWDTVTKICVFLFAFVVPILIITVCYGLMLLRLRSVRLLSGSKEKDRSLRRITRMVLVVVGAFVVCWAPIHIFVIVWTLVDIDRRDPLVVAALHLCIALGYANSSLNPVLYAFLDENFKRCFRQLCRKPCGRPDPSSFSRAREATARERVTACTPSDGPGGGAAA

`COc1ccc(CC(=O)Oc2ccc3c(c2)[C@@]24CCCC[C@@]2(O)[C@@H](C3)N(CC2CCC2)CC4)cc1` showed a Ki [1] of 0.22 nM, a Ki [2] of 23 nM and a Ki [3] of 0.21 nM. For the same compound, the Ratio Ki [4] was 1, the Ratio Ki [5] was 110 and the Ratio Ki [6] was 1.

`Oc1ccc2c(c1)[C@@]13CCCC[C@@]1(O)[C@@H](C2)N(CC1CCC1)CC3` [BUTORPHANOL] showed a Ki [3] of 0.12 nM.

Compound `O=C(COc1ccccc1)Oc1ccc2c(c1)[C@@]13CCCC[C@@]1(O)[C@@H](C2)N(CC1CCC1)CC3` has a Ki [1] of 0.061 nM, a Ki [2] of 22 nM and a Ki [3] of 0.048 nM. It also gave a Ratio Ki [4] of 1.3, a Ratio Ki [5] of 458 and a Ratio Ki [6] of 1.

`O=[N+]([O-])c1ccc(Oc2ccc3c(c2)[C@@]24CCCC[C@@]2(O)[C@@H](C3)N(CC2CCC2)CC4)cc1` showed a Ki [1] of 16 nM, a Ki [2] of 1500 nM and a Ki [3] of 28 nM. For the same compound, the Ratio Ki [4] was 1, the Ratio Ki [5] was 94 and the Ratio Ki [6] was 1.8.

`O[C@@]12CCCC[C@@]13CCN(CC1CCC1)[C@@H]2Cc1ccc(OCc2ccccc2)cc13` showed a Ki [1] of 21 nM, a Ki [2] of 670 nM and a Ki [3] of 28 nM. It also gave a Ratio Ki [4] of 1, a Ratio Ki [5] of 32 and a Ratio Ki [6] of 1.3.

`O=C(Oc1ccc2c(c1)[C@@]13CCCC[C@@]1(O)[C@@H](C2)N(CC1CCC1)CC3)c1ccc(-c2ccccc2)cc1` gave a Ki [1] of 15 nM, a Ki [2] of 690 nM and a Ki [3] of 18 nM. For the same compound, the Ratio Ki [4] was 1, the Ratio Ki [5] was 46 and the Ratio Ki [6] was 1.

Work on `C[C@H]1[C@H]2Cc3ccc(C(=O)N(C)CCc4ccc(-c5ccccc5)cc4)cc3[C@@]1(C)CCN2CC1CC1` yielded a Ki [1] of 6.7 nM, a Ki [2] of 12 nM and a Ki [3] of 11 nM. It also gave a Ratio Ki [4] of 1, a Ratio Ki [5] of 1.8 and a Ratio Ki [6] of 1.6.

For `O[C@@]12CCCC[C@@]13CCN(CC1CCC1)[C@@H]2Cc1ccc(OCCc2ccccc2)cc13`, the Ki [1] was 10 nM, the Ki [2] was 500 nM and the Ki [3] was 9 nM. It also gave a Ratio Ki [4] of 1, a Ratio Ki [5] of 56 and a Ratio Ki [6] of 1.

`Nc1ccc(Oc2ccc3c(c2)[C@@]24CCCC[C@@]2(O)[C@@H](C3)N(CC2CCC2)CC4)cc1` showed a Ki [1] of 3.9 nM, a Ki [2] of 930 nM and a Ki [3] of 5.2 nM. The Ratio Ki [4] was 1, the Ratio Ki [5] was 240 and the Ratio Ki [6] was 1.3.

`O=C(Cc1ccc(-c2ccccc2)cc1)Oc1ccc2c(c1)[C@@]13CCCC[C@@]1(O)[C@@H](C2)N(CC1CCC1)CC3` was tested, and the Ki [1] was 2.7 nM, the Ki [2] was 190 nM and the Ki [3] was 0.87 nM. It also gave a Ratio Ki [4] of 3.1, a Ratio Ki [5] of 218 and a Ratio Ki [6] of 1.

For `NC(=O)COc1ccc2c(c1)[C@@]13CCCC[C@@]1(O)[C@@H](C2)N(CC1CCC1)CC3`, the Ki [1] was 55 nM, the Ki [2] was 760 nM and the Ki [3] was 67 nM. For the same compound, the Ratio Ki [4] was 1, the Ratio Ki [5] was 11 and the Ratio Ki [6] was 1.2.

Work on `OCCCOc1ccc2c(c1)[C@@]13CCCC[C@@]1(O)[C@@H](C2)N(CC1CCC1)CC3` yielded a Ki [1] of 18 nM, a Ki [2] of 490 nM and a Ki [3] of 8.6 nM. The Ratio Ki [4] was 2.1, the Ratio Ki [5] was 57 and the Ratio Ki [6] was 1.

In the case of `Cc1ccc(C(C)C(=O)Oc2ccc3c(c2)[C@@]24CCCC[C@@]2(O)[C@@H](C3)N(CC2CCC2)CC4)cc1` (some centres undefined), the Ki [1] is reported as 2.3 nM, the Ki [2] is reported as 96 nM and the Ki [3] is reported as 1.3 nM. For the same compound, the Ratio Ki [4] was 1.9, the Ratio Ki [5] was 74 and the Ratio Ki [6] was 1.

Work on `O=C(Cc1ccccc1)Oc1ccc2c(c1)[C@@]13CCCC[C@@]1(O)[C@@H](C2)N(CC1CCC1)CC3` yielded a Ki [1] of 0.32 nM, a Ki [2] of 63 nM and a Ki [3] of 0.48 nM. For the same compound, the Ratio Ki [4] was 1, the Ratio Ki [5] was 197 and the Ratio Ki [6] was 1.5.

Reference: ChEMBL document CHEMBL1156604 (Bioorg Med Chem Lett, 2008)
